# Assay results gathered from unrelated publications.
# Compare with care: the assays were run in different laboratories.
# LRRK2: Leucine-rich repeat serine/threonine-protein kinase 2 (LRRK2, Homo sapiens, UniProt Q5S007)
# LRRK2 G2019S: Leucine-rich repeat serine/threonine-protein kinase 2 (LRRK2, Homo sapiens, UniProt Q5S007, G2019S)
Compound,target,test,conditions,endpoint,value
Cn1cc(-c2cccc(N3CCc4c(sc5c4CC(C)(C)C5)C3=O)c2CO)cc(Nc2ccncn2)c1=O,LRRK2,"enzyme activity, inhibitor",1 µM,inhibition,-1%
O=c1[nH]c2ccccc2n1C1CCN(Cc2ccc(-c3[nH]c4cc5ncnc5cc4nc3-c3ccccc3)cc2)CC1,LRRK2,cell-free assay,0.5 µM,remaining signal,103%
Nc1ncc(-c2nc(N3CCOCC3)nc(N3CCOCC3)n2)c(C(F)F)n1,LRRK2 G2019S,"binding, competition with immobilised ligand",10 µM,remaining binding,91%
Cn1cncc1[C@@](O)(COc1ccc(C#N)cc1-c1ccc(OC(F)(F)F)cc1)c1ccc(C#N)cc1,LRRK2 G2019S,"cell-free assay, competition with immobilised ligand",1 µM,remaining binding,91%
COc1ncccc1-c1cnn2ccc(N3CCN(C(=O)OC(C)C)CC3)nc12,LRRK2,"binding, competition with immobilised ligand",1 µM,remaining binding,87%
C#Cc1n[nH]c2c(-c3cn(C(C)c4ccccn4)c(=O)[nH]c3=O)cc(F)cc12 (stereo not drawn),LRRK2,"enzyme activity, inhibitor",1 µM,inhibition,-0.2%
CC(C)(C)c1cc(C=C(C#N)C#N)cc(Br)c1O,LRRK2,"enzyme activity, inhibitor",0.5 µM,remaining activity,109%
N#CC1(c2ccccn2)CCN(Cc2cc(C(=O)O)c(=O)n3ccccc23)CC1,LRRK2 G2019S,"cell-free assay, competition with immobilised ligand",1 µM,remaining binding,100%
Cc1nn(C)cc1-c1nc2c(N3CCN(Cc4ccc(Cl)cc4)CC3)c(Cl)cnc2[nH]1,LRRK2 G2019S,"binding, competition with immobilised ligand",1 µM,remaining binding,85%
